# From paper PMC6933791 (ACS Omega, 2019)
# Tests used:
# [1] = system: Na+/K+-ATPase α1,2,3 subunit of the porcine cortex; assay: Na+/K+-ATPase inhibition assay; type: biochemical; conditions: 0.1 μM compound, 30 min co-incubation, positive control = 100% activity
# Method in brief: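 Porcine cortex Na+/K+-ATPase (α1,2,3; 0.05 U/mL) was preincubated 30 min with test compound (0.1 μM) in 40 mM Tris–HCl pH 7.5, 80 mM NaCl, 1 mM EDTA and 8 mM MgAc2. ATP (4 mM) was then added and the reaction stopped after 30 min. Released Pi was read by malachite green at 600 nm after subtracting the no-enzyme control. Uninhibited enzyme defined 100% activity. Run in triplicate.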
# [2] = system: A549 cells; assay: Cell binding of radiolabeled compound; parameters: species or system human
# Method in brief: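 A549 and MRC-5 cells were grown in DMEM with 10% FBS and 1% penicillin/streptomycin (37 °C, 5% CO2), trypsinised, resuspended in PBS pH 7.4 and trypan-blue counted. Labelled test compound (0.1 μM), 99mTc-chelator alone (1.3 μM), or test compound plus 10-fold excess unlabelled cardenolide was shaken with 250 000 viable cells/tube (140 rpm, 120 min, 37 °C). Pellets were counted. Three biological × three technical replicates.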
# [3] = system: MRC-5 cells; assay: MTT cell viability assay, MRC-5; type: cell-based; conditions: read-out: IC50 non-tumor MRC-5 cell line, 48 h, human fetal lung fibroblast MRC-5
# [4] = Blood clearance in healthy mice; type: in vivo; conditions: healthy BALB/c mice, i.v. tail vein
# Method in brief: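 Female BALB/c mice (20 g, 8 weeks old; n = 6 per time point) received 100 μL (3.7 MBq) of diluted 99mTc-labelled test compound (final volume 1800 μL) by tail vein. Blood was sampled at 5, 15, 30, 60, 120 and 240 min, weighed and counted for radioactivity. Percent injected dose per mL blood (%ID/mL) was plotted against time.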
# [5] = system: A549 cells; assay: MTT cell viability assay, A549; type: cell-based; conditions: read-out: IC50 A549 cell line, 48 h, human non-small-cell lung cancer A549
# Method in brief: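 A549 cells (1 × 10^4/well), cultured in DMEM with 10% FBS and antibiotics, were exposed to a range of concentrations of the […] test compound for 48 h. MTT was added (1 mg/mL final) for 4 h at 37 °C, formazan was dissolved in DMSO, and absorbance was read at 570 nm. Cells given 0.5% DMSO defined 100% viability. IC50 came from dose–response curves.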
# [6] = Radiochemical stability in saline; type: physicochemical; conditions: NaCl 0.9% (w/v), room temperature (23 °C), up to 24 h
# Method in brief: (§1)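 The 99mTc-labelled test compound was incubated in 0.9% NaCl at 23 °C or in plasma at 37 °C with agitation. Samples were taken at 1, 2, 4, 8 and 24 h. Radiochemical purity was measured by TLC in acetone (free pertechnetate) and glacial acetic acid/water 15:85 (99mTcO2), with strips counted by scintillation. There were 6 samples per time point, each assessed in duplicate.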
# [7] = Biodistribution in healthy mice; type: in vivo, BALB/c mice; conditions: i.v.
# [8] = Radiochemical stability in plasma; type: in vitro ADME; conditions: 37 °C, under agitation, up to 24 h
# Method in brief: as §1
molecule,measurement,setting,value
"C[C@]12CC[C@H](O)C[C@H]1CC[C@@H]1[C@@H]2CC[C@]2(C)[C@@H](C3=CC(=O)OC3)CC[C@]12O [DIG, digitoxigenin]",Na+/K+-ATPase enzymatic activity remaining,[1],less than 50%
"O=C(O)CN(CCN(CC(=O)O)CC(=O)O)CCN(CC(=O)O)CC(=O)O [DTPA, diethylenetriaminepentaacetic acid]",Na+/K+-ATPase enzymatic activity remaining,[1],no influence
"O=C([O-])CN(CCN(CC(=O)[O-])CC(=O)[O-])CCN(CC(=O)[O-])CC(=O)[O-].[99Tc+4] [^99mTc-DTPA, reference compound]",Affinity to A549 cancer cells,"[2]; 1.3 μM, 2 h incubation, 37 °C",low affinity
^99mTc-DTPA–digitoxigenin,IC50,[3],780 nM
same,Blood half-life,[4],11.7 min
same,IC50,[5],120 nM
same,Radiochemical stability in saline,[6],remained stable
same,Na+/K+-ATPase enzymatic activity remaining,[1],less than 50%
same,Binding to A549 cells when co-incubated with free digitoxigenin,"[2]; 0.1 μM, 10-fold excess of free digitoxigenin, 2 h",reduced to the rate of non-tumor MRC-5 cells
same,Binding to A549 cells compared with non-tumor MRC-5 cells,"[2]; 0.1 μM, 2 h incubation, 37 °C",significantly higher binding
same,"Biodistribution, blood",[7]; 30 min,0.51 %ID/g
same,"Biodistribution, heart",[7]; 30 min,0.31 %ID/g
same,"Biodistribution, intestine",[7]; 30 min,24.97 %ID/g
same,"Biodistribution, kidney",[7]; 30 min,1.64 %ID/g
same,"Biodistribution, liver",[7]; 30 min,4.74 %ID/g
same,"Biodistribution, lungs",[7]; 30 min,1.46 %ID/g
same,"Biodistribution, muscle",[7]; 30 min,0.50 %ID/g
same,"Biodistribution, spleen",[7]; 30 min,0.90 %ID/g
same,"Biodistribution, thyroid",[7]; 30 min,0.59 %ID/g
same,"Biodistribution, blood",[7]; 2 h,0.43 %ID/g
same,"Biodistribution, heart",[7]; 2 h,0.32 %ID/g
same,"Biodistribution, intestine",[7]; 2 h,27.06 %ID/g
same,"Biodistribution, kidney",[7]; 2 h,1.48 %ID/g
same,"Biodistribution, liver",[7]; 2 h,2.34 %ID/g
same,"Biodistribution, lungs",[7]; 2 h,0.6 %ID/g
same,"Biodistribution, muscle",[7]; 2 h,0.26 %ID/g
same,"Biodistribution, spleen",[7]; 2 h,0.85 %ID/g
same,"Biodistribution, thyroid",[7]; 2 h,0.59 %ID/g
same,Radiochemical stability in plasma,[8],remained stable
